Results on 8 compounds are retold here after ChEMBL document CHEMBL1177721, “Cytotoxicity of artesunic acid homo- and heterodimer molecules toward sensitive and multidrug-resistant CCRF-CEM leukemia cells” (J Med Chem, 2010).

Holding throughout (type): functional, cell-based
The test system of one test is CCRF-CEM. Nature of the test: Cytotoxicity against human CCRF-CEM by XTT assay. In outline: (§1)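 XTT (tetrazolium cleavage by cellular dehydrogenases to formazan) read on plate reader. Cells kept in RPMI-1640 with 10% heat-inactivated FCS, 1% penicillin/streptomycin, 37 °C, 5% CO2. CEM/ADR5000 pulsed with 5000 ng/mL doxorubicin for 3 days every other week to keep P-glycoprotein overexpression. IC50 from dose-response curves, mean ± SD of two to three independent experiments, three parallel measurements each.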
(In general: Formazan colour is commonly taken as a measure of viable cells.)

Test [1] concerns ADR5000 cell line. The test can be described thus: Cytotoxicity against human CEM/ADR5000 by XTT assay. The method, boiled down:
as §1

The subject of test [2] is ADR5000 cell line. The test can be described thus: Cell cycle arrest in human CEM/ADR5000 cells assessed as accumulation at G0/G1 phase 1 ug/ml after 48 hrs using propidium iodide staining by flow cytometry. For orientation: In flow cytometry, cells or beads pass a laser one at a time.
The test system of test [3] is ADR5000 cell line. Nature of the test: Induction of apoptosis in human CEM/ADR5000 cells at 2 ug/mL after 48 hrs using propidium iodide staining by flow cytometry.
For test [4], the system named is ADR5000 cell line. The test can be described thus: Increase in ROS generation in human CEM/ADR5000 cells at 0 001 ug/ml after 24 hrs using 2',7'-dichlorodihydrofluoresceine diacetate staining by flow cytometry. In outline: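 Intracellular ROS measured by H2DCFDA staining and flow cytometry. Cells at 5 × 10^5 cells/mL exposed to a range of concentrations, sampled at 6, 24, 48 and 72 h. Fluorescence histograms overlaid on untreated controls. Levels normalised to the median of three nontreated controls.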

For test [5], the system named is ADR5000 cell line. The test can be described thus: Induction of apoptosis in human CEM/ADR5000 cells at 1 ug/mL after 24 hrs using propidium iodide staining by flow cytometry. The method, boiled down: (§2)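 Nicoletti assay: cells were stained with propidium iodide and read by flow cytometry, counting 10 000 cells per sample. Cells were grown in RPMI-1640 with 10% heat-inactivated FCS and 1% penicillin/streptomycin at 37 °C under 5% CO2. To keep P-glycoprotein overexpressed, CEM/ADR5000 cells were given 5000 ng/mL doxorubicin for 3 days every other week.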

In test [6] the test system is ADR5000 cell line. The test can be described thus: Increase in ROS generation in human CEM/ADR5000 cells at 1 ug/ml after 6 hrs 2',7'-dichlorodihydrofluoresceine diacetate staining by flow cytometry.
Test [7] concerns ADR5000 cell line. Nature of the test: Cell cycle arrest in human CEM/ADR5000 cells assessed as accumulation at G0/G1 phase 10 ug/ml after 48 hrs using propidium iodide staining by flow cytometry. The method, boiled down: as §2
The test system of test [8] is ADR5000 cell line. The test can be described thus: Cell cycle arrest in human CEM/ADR5000 cells assessed as accumulation at G2/M phase 0.01 ug/ml after 48 hrs using propidium iodide staining by flow cytometry. The method, boiled down: as §2
The test system of test [9] is ADR5000 cell line. The test can be described thus: Increase in ROS generation in human CEM/ADR5000 cells at 0 01 ug/ml after 72 hrs using 2',7'-dichlorodihydrofluoresceine diacetate staining by flow cytometry.

Activity calls are given as the source filed them. No cut-off for these calls is given here. Bounds are passed on as bounds.

Broadly, the IC50 is the concentration that inhibits the measured activity by half. Lower therefore signals greater potency in that assay. For `C[C@H]1[C@H](OC(=O)CCC(=O)NCCCNC(=O)CCC(=O)O[C@@H]2O[C@@H]3O[C@@]4(C)CC[C@H]5[C@H](C)CC[C@@H]([C@H]2C)[C@@]35OO4)O[C@@H]2O[C@@]3(C)CC[C@H]4[C@H](C)CC[C@@H]1[C@@]24OO3`, the IC50 worked out at 1.2 µM in the test with CCRF-CEM and 0.2 µM in the test on ADR5000 cell line [1]. Further, the outcome with ADR5000 cell line [2], with ADR5000 cell line [3] and in the test on ADR5000 cell line [4] was Active.
Take `COc1cccc2c1C(=O)c1c(O)c3c(c(O)c1C2=O)C[C@@](O)(C(=O)CO)C[C@@H]3O[C@H]1C[C@H](N)[C@H](O)[C@H](C)O1` [DOXORUBICIN]: the results for the IC50 with CCRF-CEM and in the test with ADR5000 cell line [1] were 0.0369 µM and above 5.2 µM, respectively. The result with ADR5000 cell line [5] was Active. In addition, in the test on ADR5000 cell line [6], the result was inactive.
On to `C[C@H]1[C@H](OC(=O)CCC(=O)O)O[C@@H]2O[C@@]3(C)CC[C@H]4[C@H](C)CC[C@@H]1[C@@]24OO3` [ARTESUNATE], for which the figures for the IC50 in the test on CCRF-CEM and in the test on ADR5000 cell line [1] were 1.8 µM and 1.2 µM, respectively. For the same compound, the result with ADR5000 cell line [7], with ADR5000 cell line [8], in the test with ADR5000 cell line [3] and in the test with ADR5000 cell line [9] was Active.
Turning to `C=C(C)[C@@H]1CC[C@]2(COC(=O)CCC(=O)O[C@@H]3O[C@@H]4O[C@@]5(C)CC[C@H]6[C@H](C)CC[C@@H]([C@H]3C)[C@@]46OO5)CC[C@]3(C)[C@H](CC[C@@H]4[C@@]5(C)CC[C@H](OC(=O)CCC(=O)O[C@@H]6O[C@@H]7O[C@@]8(C)CC[C@H]9[C@H](C)CC[C@@H]([C@H]6C)[C@@]79OO8)C(C)(C)[C@@H]5CC[C@]43C)[C@@H]12`, the IC50 in the test with CCRF-CEM turned out to be 42.9 µM; in the test on ADR5000 cell line [1], 42.1 µM.
Turning to `C=C(C)[C@@H]1CC[C@]2(COC(C)=O)CC[C@]3(C)[C@H](CC[C@@H]4[C@@]5(C)CC[C@H](OC(=O)CCC(=O)O[C@@H]6O[C@@H]7O[C@@]8(C)CC[C@H]9[C@H](C)CC[C@@H]([C@H]6C)[C@@]79OO8)C(C)(C)[C@@H]5CC[C@]43C)[C@@H]12`, the values for the IC50 with CCRF-CEM and in the test on ADR5000 cell line [1] were 31.9 µM and 20.8 µM, respectively.
In the same order, the values of `C=C(C)[C@@H]1CC[C@]2(CO)CC[C@]3(C)[C@H](CC[C@@H]4[C@@]5(C)CC[C@H](O)C(C)(C)[C@@H]5CC[C@]43C)[C@@H]12` [BETULIN] are 50.8 µM and 56.5 µM.
For `C[C@@H]1CC[C@H]2[C@@H](C)C(=O)O[C@@H]3O[C@@]4(C)CC[C@@H]1[C@]32OO4` [ARTEMISININ], the IC50 in the test on CCRF-CEM is 36.9 µM; in the test with ADR5000 cell line [1], 26.9 µM.
`C=C(C)[C@@H]1CC[C@]2(COC(=O)CCC(=O)O[C@@H]3O[C@@H]4O[C@@]5(C)CC[C@H]6[C@H](C)CC[C@@H]([C@H]3C)[C@@]46OO5)CC[C@]3(C)[C@H](CC[C@@H]4[C@@]5(C)CC[C@H](O)C(C)(C)[C@@H]5CC[C@]43C)[C@@H]12`: the IC50 with CCRF-CEM turned out to be 9.7 µM; in the test on ADR5000 cell line [1], 11.9 µM.
